In brackets after ≈: the same amount, converted by molar mass. Activity calls are given as the source filed them. The rule behind the calls is not given here.
Experiments:
[1] = Antineuroinflammatory activity in LPS-stimulated rat neonatal microglia assessed as drug level causing 50% PMA-induced LDH release preincubated 15 mins prior to PMA challenge measured after 70 mins; assay type: functional
Outline: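 Neonatal rat microglia (2 × 10^5/well) primed with E. coli LPS 0.3 ng/mL for 17 h at 35.9 °C, washed with HBSS, given compound (0.01–10 μM) or DMSO 15 min, then PMA 1 μM; LDH read spectrophotometrically after 70 min; LDH50 relative to Triton X-100 (0.1%) release; duplicates.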

[2] = tested on: Vero; assay: Cytotoxicity against african green monkey Vero cells after 48 hrs by neutral red assay; assay type: cell-based; settings: chlorocebus sabaeus
Outline: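 Vero cells seeded at 25,000/well and grown 24 h, then exposed to serially diluted samples for 48 h. Viable cells measured by neutral red assay, with doxorubicin as positive control. IC50 taken from dose-response curves.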

[3] = tested on: Mycobacterium tuberculosis; assay: Antimycobacterial activity against Mycobacterium tuberculosis H37Rv; assay type: functional, organism-based
[4] = tested on: Plasmodium falciparum; assay: Antiplasmodial activity against chloroquine-resistant Plasmodium falciparum W2 after 72 hrs by LDH assay; assay type: functional, organism-based; settings: Plasmodium falciparum, W2, 72 h; read-out: IC50
[5] = tested on: Cryptococcus neoformans; assay: Antifungal activity against Cryptococcus neoformans ATCC 90113; assay type: functional, organism-based
Outline: (§1)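 Broth microdilution per modified CLSI method; samples serially diluted in 20% DMSO/saline, tested in duplicate; inocula set by OD630 of suspensions in incubation broth; growth read at 630 nm before and after incubation; amphotericin B drug control.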

[6] = (§2) Antineuroinflammatory activity in LPS-stimulated rat neonatal microglia assessed as inhibition of PMA-induced superoxide anion production preincubated 15 mins prior to PMA challenge measured after 70 mins; assay type: functional, cell-based
[7] = (§3) Antineuroinflammatory activity in LPS-stimulated rat neonatal microglia assessed as inhibition of PMA-induced TXB2 production preincubated 15 mins prior to PMA challenge measured after 70 mins; assay type: functional, cell-based
[8] = tested on: Plasmodium falciparum; assay: Antiplasmodial activity against chloroquine-sensitive Plasmodium falciparum D6 after 72 hrs by LDH assay; assay type: functional, organism-based; settings: Plasmodium falciparum, D6, 72 h; read-out: IC50
[9] = tested on: Mycobacterium intracellulare; assay: Antimycobacterial activity against Mycobacterium intracellular ATCC 23068; assay type: functional, organism-based
Outline: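 Modified Franzblau method; samples serially diluted in 20% DMSO/saline, tested in duplicate; inoculum set by OD630; fluorescence read at 544ex/590em before and after incubation; ciprofloxacin drug control.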

[10] = tested on: Candida albicans; assay: Antifungal activity against Candida albicans ATCC 90028; assay type: functional, organism-based; outline: as §1
[11] = tested on: Plasmodium yoelii; assay: Antiplasmodial activity against Plasmodium yoelii infected in perorally dosed mice (Mus musculus); assay type: functional; settings: po
[12] = tested on: Microglia; assay: as §2; assay type: functional, cell-based
[13] = tested on: Microglia; assay: as §3; assay type: functional, cell-based

| Structure (SMILES) | Activity [1] [µM] | IC50 [2] [mg/L] | MIC [3] [mg/L] | IC50 [4] [mg/L] | IC50 [5] [mg/L] | IC50 [6] [µM] | IC50 [7] [µM] | IC50 [8] [mg/L] | IC50 [9] [mg/L] | IC50 [10] [mg/L] | ED50 [11] [mg/kg] | ED90 [11] [mg/kg] | Activity [12] | Activity [13] |
| --- | --- | --- | --- | --- | --- | --- | --- | --- | --- | --- | --- | --- | --- | --- |
| COc1ccc2[nH]c3c(c2c1)CCNC3C1=C[C@@]2(O)CC/C=C\CCCCN3CC[C@@H]1[C@]1(C[C@@H]4/C=C\CCCCN4[C@H]12)C3 (some centres undefined) | 3 | 0.2 (≈ 0.343 µM) | > 64 | 0.064 (≈ 0.11 µM) | 2 (≈ 3.43 µM) | 2.2 | 1.65 | 0.057 (≈ 0.0978 µM) | 0.2 (≈ 0.343 µM) | > 20 | – | – | – | – |
| COc1ccc2[nH]c3c(C4=C[C@@]5(O)CC/C=C\CCCCN6CC[C@@H]4[C@]4(C[C@@H]7/C=C\CCCCN7[C@H]45)C6)nccc3c2c1 [6-METHOXYMANZAMINE A] | >10 | 0.5 (≈ 0.864 µM) | > 64 | 0.058 (≈ 0.1 µM) | 3 (≈ 5.18 µM) | 0.1 | 0.11 | 0.028 (≈ 0.0484 µM) | 0.8 (≈ 1.38 µM) | 5 (≈ 8.64 µM) | – | – | – | – |
| O=[N+]([O-])c1ccc2[nH]c3c(C4=C[C@@]5(O)CC/C=C\CCCCN6CC[C@@H]4[C@]4(C[C@@H]7/C=C\CCCCN7[C@H]45)C6)nccc3c2c1 [6-NITROMANZAMINE A] | – | 270 (≈ 455 µM) | 1.6 (≈ 2.69 µM) | 0.028 (≈ 0.0472 µM) | 2.5 (≈ 4.21 µM) | – | – | 0.018 (≈ 0.0303 µM) | 0.15 (≈ 0.253 µM) | > 20 | – | – | – | – |
| CCCCn1c2ccccc2c2ccnc(C3=C[C@@]4(O)CC/C=C\CCCCN5CC[C@@H]3[C@]3(C[C@@H]6/C=C\CCCCN6[C@H]34)C5)c21 [9-N-BUTYLMANZAMINE A] | >10 | 2 (≈ 3.31 µM) | 128 (≈ 212 µM) | 1.3 (≈ 2.15 µM) | > 20 | 0.12 | 0.4 | 0.33 (≈ 0.546 µM) | > 20 | > 20 | – | – | – | – |
| CCn1c2ccccc2c2ccnc(C3=C[C@@]4(O)CC/C=C\CCCCN5CC[C@@H]3[C@]3(C[C@@H]6/C=C\CCCCN6[C@H]34)C5)c21 [9-N-ETHYLMANZAMINE A] | >10 | 1.5 (≈ 2.6 µM) | > 128 | 0.47 (≈ 0.815 µM) | 10 (≈ 17.3 µM) | 9.7 | > 10 | 0.14 (≈ 0.243 µM) | 0.5 (≈ 0.867 µM) | 20 (≈ 34.7 µM) | – | – | – | – |
| CC(C)(C)Cn1c2ccccc2c2ccnc(C3=C[C@@]4(O)CC/C=C\CCCCN5CC[C@@H]3[C@]3(C[C@@H]6/C=C\CCCCN6[C@H]34)C5)c21 [9-N-NEOPENTYLMANZAMINE A] | >10 | 0.7 (≈ 1.13 µM) | 4 (≈ 6.46 µM) | 2.8 (≈ 4.52 µM) | 4 (≈ 6.46 µM) | 0.07 | 0.07 | 2.4 (≈ 3.88 µM) | 0.5 (≈ 0.808 µM) | 7 (≈ 11.3 µM) | – | – | – | – |
| CCCn1c2ccccc2c2ccnc(C3=C[C@@]4(O)CC/C=C\CCCCN5CC[C@@H]3[C@]3(C[C@@H]6/C=C\CCCCN6[C@H]34)C5)c21 [9-N-PROPYLMANZAMINE A] | >10 | 3.7 (≈ 6.26 µM) | 37 (≈ 62.6 µM) | 0.74 (≈ 1.25 µM) | > 20 | 3 | > 10 | 0.69 (≈ 1.17 µM) | 2 (≈ 3.38 µM) | > 20 | – | – | – | – |
| C[C@H]1[C@H](OC(=O)CCC(=O)[O-])O[C@@H]2O[C@@]3(C)CC[C@H]4[C@H](C)CC[C@@H]1[C@@]24OO3.[Na+] [SODIUM ARESUNATE] | – | – | – | – | – | – | – | – | – | – | 4.1 | 17 | – | – |
| O[C@]12C=C(c3nccc4c3[nH]c3ccccc34)[C@@H]3CCN(CCCCCCCC1)C[C@@]31C[C@@H]3CCCCCCN3[C@H]12 [TETRAHYDROMANZAMINE A] | >10 | – | 50 (≈ 90.4 µM) | 1.5 (≈ 2.71 µM) | 0.9 (≈ 1.63 µM) | > 10 | > 10 | – | 0.45 (≈ 0.814 µM) | 7.5 (≈ 13.6 µM) | – | – | inactive | inactive |

Source: ChEMBL document CHEMBL1157729, “Structure-activity relationship and mechanism of action studies of manzamine analogues for the control of neuroinflammation and cerebral infections” (J Med Chem, 2010)
